Measurements reported in ChEMBL document CHEMBL4364345, “Synthesis and evaluation of 1,3,4-oxadiazole derivatives for development as broad-spectrum antibiotics” (Bioorg Med Chem, 2019).
Values after ≈ are worked out from the molar mass of the structure shown.

How the values were obtained:
Enterococcus faecium [1] = experiment: Antimicrobial activity against Enterococcus faecium AUS0004 by broth microdilution method; assay type: functional
Summary of the method: (§1)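 MICs were set by broth microdilution following EUCAST guidelines, from three independent experiments reported as values or ranges. MICs were measured only where disk-diffusion inhibition diameters were 9 mm or more.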

Proteus mirabilis = experiment: Antimicrobial activity against Proteus mirabilis clinical isolate at 50 ug/disk incubated for 20 +/- 4 hrs by agar disk diffusion method; assay type: functional; details: read-out: DIZ
Summary of the method: (§2)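 Agar disk diffusion on Mueller-Hinton agar swab-seeded from a 0.5 McFarland inoculum (about 10^8 CFU/ml). Cellulose discs got 50 μg compound (10 μl of 5 g/L in DMSO); a 10 μL DMSO disc was the control. Incubated aerobically at 35 ± 2 °C for 20 ± 4 h, then growth-inhibition diameters measured.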

Escherichia coli [2] = experiment: Bactericidal activity against TolC deficient Escherichia coli BW25113 by broth microdilution method; assay type: functional
Bacillus subtilis = experiment: Antimicrobial activity against Bacillus subtilis clinical isolate at 50 ug/disk incubated for 20 +/- 4 hrs by agar disk diffusion method; assay type: functional; details: read-out: DIZ; summary of the method: as §2
[3] = system: Mycolicibacterium fortuitum; experiment: Antimicrobial activity against Mycobacterium fortuitum clinical isolate by broth microdilution method; assay type: functional; summary of the method: as §1
Morganella morganii = experiment: Antimicrobial activity against Morganella morganii EB6 clinical isolate at 50 ug/disk incubated for 20 +/- 4 hrs by agar disk diffusion method; assay type: functional; details: read-out: DIZ; summary of the method: as §2
Escherichia coli [4] = experiment: Antimicrobial activity against clpP-TolC deficient Escherichia coli BW25113 by agar disk diffusion method; assay type: functional
MCF7 = experiment: Cytotoxicity against human MCF7 cells assessed as decrease in cell viability in MTT assay; assay type: cell-based
Summary of the method: (§3)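 Cell viability was measured by MTT on a robotic screening platform. Residual viability was expressed as a percentage of the mean viable cells in DMSO-treated controls. Under 25-30% viability was considered cytotoxic, and IC50 values were derived.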

Staphylococcus aureus = experiment: Antimicrobial activity against Staphylococcus aureus ATCC 29213 by broth microdilution method; assay type: functional; summary of the method: as §1
Escherichia coli [5] = experiment: Antimicrobial activity against Escherichia coli ATCC 25922 at 50 ug/disk incubated for 20 +/- 4 hrs by agar disk diffusion method; assay type: functional; details: read-out: DIZ; summary of the method: as §2
[6] = system: Mycobacteroides abscessus; experiment: Antimicrobial activity against Mycobacterium abscessus clinical isolate at 50 ug/disk incubated for 4 days by agar disk diffusion method; assay type: functional; details: 96 h, read-out: DIZ
Summary of the method: (§4)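 On MH agar with 5% horse blood, a 0.5 McFarland inoculum was swabbed and discs with 50 μg compound (from 5 g/L in DMSO) were laid down, alongside a DMSO control disc. Incubation was humid and aerobic at 35 ± 2 °C for 4 days, then growth-inhibition diameters were measured.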

Huh-7 = experiment: Cytotoxicity against human HuH7 cells assessed as decrease in cell viability in MTT assay; assay type: cell-based; summary of the method: as §3
Bacteroides fragilis [7] = experiment: Antimicrobial activity against Bacteroides fragilis ATCC 25285 by broth microdilution method; assay type: functional; summary of the method: as §1
Caco-2 = experiment: Cytotoxicity against human Caco2 cells assessed as decrease in cell viability in MTT assay; assay type: cell-based; summary of the method: as §3
Enterococcus faecalis [8] = experiment: Antimicrobial activity against Enterococcus faecalis ATCC 29212 at 50 ug/disk incubated for 20 +/- 4 hrs by agar disk diffusion method; assay type: functional; details: read-out: DIZ; summary of the method: as §2
MDA-MB-231 = experiment: Cytotoxicity against human MDA-MB-231 cells assessed as decrease in cell viability in MTT assay; assay type: cell-based; summary of the method: as §3
Escherichia coli [9] = experiment: Antimicrobial activity against Escherichia coli BW25113 by broth microdilution method; assay type: functional
Summary of the method: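 MIC by broth microdilution per EUCAST guidelines, in E. coli BW25113 and its previously described deletion derivative.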

PC-3 = experiment: Cytotoxicity against human PC3 cells assessed as decrease in cell viability in MTT assay; assay type: cell-based; summary of the method: as §3
Enterococcus faecalis [10] = experiment: Antimicrobial activity against Enterococcus faecalis ATCC 29212 by broth microdilution method; assay type: functional; summary of the method: as §1
Escherichia coli [11] = experiment: Antimicrobial activity against ssrA-TolC deficient Escherichia coli BW25113 by agar disk diffusion method; assay type: functional
[12] = system: Mycolicibacterium fortuitum; experiment: Antimicrobial activity against Mycobacterium fortuitum clinical isolate at 50 ug/disk incubated for 4 days by agar disk diffusion method; assay type: functional; details: 96 h, read-out: DIZ; summary of the method: as §4
[13] = system: Staphylococcus epidermidis; experiment: Antimicrobial activity against Staphylococcus epidermidis clinical isolate at 50 ug/disk incubated for 20 +/- 4 hrs by agar disk diffusion method; assay type: functional; details: read-out: DIZ; summary of the method: as §2
Bacteroides fragilis [14] = experiment: Antimicrobial activity against Bacteroides fragilis ATCC 25285 at 50 ug/disk incubated for 20 +/- 4 hrs by agar disk diffusion method; assay type: functional; details: read-out: DIZ
Summary of the method: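 Anaerobic disk diffusion: MH agar + 5% horse blood seeded from a 0.5 McFarland swab, with discs of 50 μg compound (10 μl of 5 g/L DMSO solution) and a DMSO control disc. Kept at 35 ± 2 °C under anaerobic conditions for 20 ± 4 h; inhibition diameters recorded.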

Streptococcus pyogenes = experiment: Antimicrobial activity against Streptococcus pyogenes clinical isolate by broth microdilution method; assay type: functional; summary of the method: as §1
HCT-116 = experiment: Cytotoxicity against human HCT116 cells assessed as decrease in cell viability in MTT assay; assay type: cell-based; summary of the method: as §3
Klebsiella pneumoniae = experiment: Antimicrobial activity against Klebsiella pneumoniae clinical isolate at 50 ug/disk incubated for 20 +/- 4 hrs by agar disk diffusion method; assay type: functional; details: read-out: DIZ; summary of the method: as §2
Clostridium perfringens = experiment: Antimicrobial activity against Clostridium perfringens clinical isolate at 50 ug/disk incubated for 20 +/- 4 hrs by agar disk diffusion method; assay type: functional; details: read-out: DIZ
Summary of the method: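 Agar disk diffusion on MH agar with 5% horse blood (MHF), surface-seeded by swab from a 0.5 McFarland inoculum (about 10^8 CFU/ml). Cellulose discs received 10 μl of a 5 g/L DMSO solution (50 μg). A DMSO-only disc served as control. Anaerobic incubation at 35 ± 2 °C for 20 ± 4 h; growth-inhibition diameter measured in mm.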

Escherichia coli [15] = experiment: Antimicrobial activity against arfA-arfB TolC deficient Escherichia coli BW25113 by agar disk diffusion method; assay type: functional
Acinetobacter baumannii = experiment: Antimicrobial activity against Acinetobacter baumannii clinical isolate at 50 ug/disk incubated for 20 +/- 4 hrs by agar disk diffusion method; assay type: functional; details: read-out: DIZ; summary of the method: as §2
Enterococcus faecium [16] = experiment: Synergistic antimicrobial activity against Enterococcus faecium AUS0004 assessed as DIZ at 50 ug/disk incubated for 20 +/- 4 hrs in presence of erythromycin by agar disk diffusion method (reference value: 6 millimeter); assay type: functional; details: read-out: DIZ
Listeria monocytogenes = experiment: Synergistic antimicrobial activity against Listeria monocytogenes clinical isolate assessed as DIZ at 50 ug/disk incubated for 20 +/- 4 hrs in presence of ofloxacin by agar disk diffusion method (reference value: 19 millimeter); assay type: functional; details: read-out: DIZ
Enterococcus faecalis [17] = experiment: Synergistic antimicrobial activity against Enterococcus faecalis ATCC 29212 assessed as DIZ at 50 ug/disk incubated for 20 +/- 4 hrs in presence of streptomycin by agar disk diffusion method (reference value: 18 millimeter); assay type: functional; details: read-out: DIZ
Enterococcus faecalis [18] = experiment: Synergistic antimicrobial activity against Enterococcus faecalis ATCC 29212 assessed as DIZ at 50 ug/disk incubated for 20 +/- 4 hrs in presence of rifampicin by agar disk diffusion method (reference value: 20 millimeter); assay type: functional; details: read-out: DIZ
Enterococcus faecalis [19] = experiment: Synergistic antimicrobial activity against Enterococcus faecalis ATCC 29212 assessed as DIZ at 50 ug/disk incubated for 20 +/- 4 hrs in presence of gentamicin by agar disk diffusion method (reference value: 13 millimeter); assay type: functional; details: read-out: DIZ
Enterococcus faecium [20] = experiment: Synergistic antimicrobial activity against Enterococcus faecium AUS0004 assessed as DIZ at 50 ug/disk incubated for 20 +/- 4 hrs in presence of rifampicin by agar disk diffusion method (reference value: 10 millimeter); assay type: functional; details: read-out: DIZ

## O=C(Nc1nnc(-c2ccc(F)cc2)o1)c1ccc(Cl)cc1
Enterococcus faecium [1]
  MIC: 16 µg/mL (≈ 50.4 µM)
Proteus mirabilis
  zone of inhibition at 50 µg/disc: 6 mm
Escherichia coli [2]
  MBC: > 32 µM
Bacillus subtilis
  zone of inhibition at 50 µg/disc: 12 mm
[3]
  MIC: 32 µg/mL (≈ 101 µM)
Morganella morganii
  zone of inhibition at 50 µg/disc: 6 mm
Escherichia coli [4]
  diameter of the inhibition zone (DIZ): 14.3 mm
MCF7
  IC50: 22 µM
Staphylococcus aureus
  MIC: 0.5 to 4 µg/mL (≈ 1.57 to 12.6 µM)
Escherichia coli [5]
  zone of inhibition at 50 µg/disc: 6 mm
[6]
  zone of inhibition at 50 µg/disc: 6 mm
Huh-7
  IC50: 20 µM
Bacteroides fragilis [7]
  MIC: 2 to 4 µg/mL (≈ 6.3 to 12.6 µM)
Caco-2
  IC50: 14 µM
Enterococcus faecalis [8]
  zone of inhibition at 50 µg/disc: 6 mm
MDA-MB-231
  IC50: 25 µM
Escherichia coli [9]
  MIC: > 128 µM
PC-3
  IC50: 21 µM
Enterococcus faecalis [10]
  MIC: 16 µg/mL (≈ 50.4 µM)
Escherichia coli [11]
  diameter of the inhibition zone (DIZ): 13 mm
[12]
  zone of inhibition at 50 µg/disc: 9 mm
[13]
  zone of inhibition at 50 µg/disc: 15 mm
Bacteroides fragilis [14]
  zone of inhibition at 50 µg/disc: 6 mm
Streptococcus pyogenes
  MIC: 32 to 64 µg/mL (≈ 101 to 201 µM)
HCT-116
  IC50: 17 µM
Klebsiella pneumoniae
  zone of inhibition at 50 µg/disc: 6 mm
Clostridium perfringens
  zone of inhibition at 50 µg/disc: 6 mm
Escherichia coli [15]
  diameter of the inhibition zone (DIZ): 12.3 mm
Acinetobacter baumannii
  zone of inhibition at 50 µg/disc: 6 mm

## O=C(Nc1nnc(-c2ccc(C(F)(F)F)cc2)o1)c1ccc(Cl)nc1
Enterococcus faecium [1]
  MIC: 2 µg/mL (≈ 5.42 µM)
Proteus mirabilis
  zone of inhibition at 50 µg/disc: 6 mm
Enterococcus faecium [16]
  zone of inhibition at 50 µg/disc: 22 mm
Escherichia coli [2]
  MBC: > 32 µM
Bacillus subtilis
  zone of inhibition at 50 µg/disc: 24 mm
[3]
  MIC: 8 µg/mL (≈ 21.7 µM)
Morganella morganii
  zone of inhibition at 50 µg/disc: 6 mm
Escherichia coli [4]
  diameter of the inhibition zone (DIZ): 27 mm
MCF7
  IC50: > 25 µM
Staphylococcus aureus
  MIC: 2 to 4 µg/mL (≈ 5.42 to 10.8 µM)
Listeria monocytogenes
  zone of inhibition at 50 µg/disc: 30 mm
Escherichia coli [5]
  zone of inhibition at 50 µg/disc: 6 mm
Enterococcus faecalis [17]
  zone of inhibition at 50 µg/disc: 22 mm
[6]
  zone of inhibition at 50 µg/disc: 14 mm
Huh-7
  IC50: > 25 µM
Bacteroides fragilis [7]
  MIC: 2 µg/mL (≈ 5.42 µM)
Caco-2
  IC50: > 25 µM
Enterococcus faecalis [8]
  zone of inhibition at 50 µg/disc: 23 mm
MDA-MB-231
  IC50: > 25 µM
Escherichia coli [9]
  MIC: > 128 µM
PC-3
  IC50: > 25 µM
Enterococcus faecalis [18]
  zone of inhibition at 50 µg/disc: 23 mm
Enterococcus faecalis [10]
  MIC: 2 to 4 µg/mL (≈ 5.42 to 10.8 µM)
Enterococcus faecalis [19]
  zone of inhibition at 50 µg/disc: 23 mm
Escherichia coli [11]
  diameter of the inhibition zone (DIZ): 27 mm
[12]
  zone of inhibition at 50 µg/disc: 19 mm
[13]
  zone of inhibition at 50 µg/disc: 28 mm
Bacteroides fragilis [14]
  zone of inhibition at 50 µg/disc: 16 mm
Streptococcus pyogenes
  MIC: 32 µg/mL (≈ 86.8 µM)
HCT-116
  IC50: > 25 µM
Klebsiella pneumoniae
  zone of inhibition at 50 µg/disc: 6 mm
Clostridium perfringens
  zone of inhibition at 50 µg/disc: 13 mm
Escherichia coli [15]
  diameter of the inhibition zone (DIZ): 22.05 mm
Acinetobacter baumannii
  zone of inhibition at 50 µg/disc: 6 mm
Enterococcus faecium [20]
  zone of inhibition at 50 µg/disc: 22 mm
